Series [1] deals with Mus musculus. The series can be described thus: Toxicity in ICR mouse xenografted with mouse S180 cells assessed as femur weight at 1 mg/kg, ip administered 24 hrs after tumor implantation daily for 7 consecutive days measured after 24 hrs of last dose (Rvb=0.056 +/- 0.006 g). The series is classed as organism-based, CCRF S-180. Details: dose 1 mg/kg, route intraperitoneal. The following applies: in vivo.

Series [2] concerns Mus musculus. The series can be described thus: Neurotoxicity in ICR mouse assessed as occurrence of neurotoxic behavior at 10 to 500 mg/kg, ip measured up to 7 days post dose. The following applies: in vivo, 168 h. The series is classed as toxicity, organism-based. Set-up: dose 10-500 mg/kg, route intraperitoneal. An outline of the steps: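 Healthy ICR mice, 10–12 weeks old, 12 per group (six male, six female), fasted overnight with water available. Single ip injection of 10, 100 or 500 mg/kg in 0.2 mL 0.9% saline. Monitored continuously up to 7 days for abnormal behavior (tremor, twitch, jumping, tetanus, supination) or death. Sacrificed on day 7; heart, liver and kidneys checked macroscopically.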

The subject of series [3] is Mus musculus. The series can be described thus: Toxicity in ICR mouse assessed as change in heart weight at 10 to 500 mg/kg, ip measured on day 7 post dose by necroscopy. The series is classed as organism-based. Details: dose 10-500 mg/kg, route intraperitoneal. The following applies: in vivo.
In series [4] the test system is Mus musculus. The series can be described thus: Toxicity in ICR mouse assessed as change in liver weight at 10 to 500 mg/kg, ip measured on day 7 post dose by necroscopy. The series is classed as organism-based. Details: dose 10-500 mg/kg, route intraperitoneal. The following applies: in vivo.
The subject of series [5] is Mus musculus. The series can be described thus: Toxicity in ICR mouse assessed as change in kidney weight at 10 to 500 mg/kg, ip measured on day 7 post dose by necroscopy. The series is classed as organism-based. Details: dose 10-500 mg/kg, route intraperitoneal. The following applies: in vivo.
Series [6] relates to Mus musculus. The experiment in a line: Toxicity in ICR mouse assessed as mortality up to 500 mg/kg, ip measured after 7 days post dose. It counts as organism-based. Details: dose 500 mg/kg, route intraperitoneal. The following applies: in vivo, 168 h. In outline: (§1)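 ICR mice, 10–12 weeks old, of both sexes (six males and six females, 12 per group), housed at 21 °C and fasted overnight with water available. They received a single ip injection of 10, 100 or 500 mg/kg in 0.2 mL 0.9% saline. Mice were watched continuously for 7 days for neurotoxic behaviour or death, then killed on day 7 and checked macroscopically (heart, liver, kidneys). LD50 was estimated graphically.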

Series [7] is described as follows: Toxicity in ip dosed ICR mouse measured after 7 days post dose. The series is classed as organism-based. The following applies: in vivo. In outline:
as §1

A short description of series [8]: Lipophilicity, log K at 10 uM after 40 mins by HPLC analysis. The series is classed as physicochemical. In outline:
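Sample at 10^-5 M analysed by reversed-phase C18 HPLC, eluted with CH3OH/H2O 0.7/0.3 at 1 mL/min for 40 min, UV detection at 254.8 nm. Retention time tR recorded; acetone peak taken as t0 (1.591 min). Log K = Log[(tR − t0)/t0].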

The next series concerns A549. The series can be described thus: Antiproliferative activity against human A549 cells after 3 days by sulforhodamine B assay. It counts as functional, cell-based. The following applies: A549, 72 h. In outline: (§2)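 Freshly trypsinized cells seeded at 5000 per well; compounds added from DMSO-diluted stock at 60, 6, 0.6, 0.06 and 0.006 µM. After 3 days, attached cells were fixed with cold 10% trichloroacetic acid, stained with 0.4% sulforhodamine B, the bound dye solubilized, and absorbance read at 562 nm. IC50 is the concentration reducing cell growth by 50%, averaged from at least three independent determinations.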

The subject of another series is PC-3. The experiment in a line: Antiproliferative activity against human PC3 cells after 3 days by sulforhodamine B assay. The following applies: PC-3, 72 h. It counts as functional, cell-based. In outline:
as §2

Another series concerns MCF7. The series can be described thus: Antiproliferative activity against human MCF7 cells after 3 days by sulforhodamine B assay. The series is classed as functional, cell-based. The following applies: MCF7, 72 h. An outline of the steps:
as §2
(Sulforhodamine B stains cellular protein and so reports cell mass.)

The test system of a further series is KB. The experiment in a line: Antiproliferative activity against human KB cells after 3 days by sulforhodamine B assay. It counts as functional, cell-based. The following applies: 72 h. An outline of the steps: as §2
Series [9] in a line: Antiproliferative activity against human KBVIN cells after 3 days by sulforhodamine B assay. The series is classed as functional, cell-based. The following applies: 72 h. In outline:
as §2

The subject of series [10] is CCRF S-180. The series can be described thus: Antitumor activity against mouse S180 cells xenografted in ICR mouse assessed as tumor weight at 1 mg/kg, ip administered 24 hrs after tumor implantation daily for 7 consecutive days measured after 24 hrs of last dose (Rvb=1.602 +/- 0.391 g). It counts as functional. The following applies: route intraperitoneal.
In series [11] the test system is CCRF S-180. The series can be described thus: Antitumor activity against mouse S180 cells xenografted in ICR mouse assessed as tumor weight at 0.1 mg/kg, ip administered 24 hrs after tumor implantation daily for 7 consecutive days measured after 24 hrs of last dose (Rvb=1.602 +/- 0.391 g). It counts as functional. The following applies: route intraperitoneal.
Series [12] has as its system CCRF S-180. The experiment in a line: Antitumor activity against mouse S180 cells xenografted in ICR mouse assessed as tumor weight at 0.01 mg/kg, ip administered 24 hrs after tumor implantation daily for 7 consecutive days measured after 24 hrs of last dose (Rvb=1.602 +/- 0.391 g). The series is classed as functional. The following applies: route intraperitoneal.
The test system of series [13] is CCRF S-180. The experiment in a line: Antitumor activity against mouse S180 cells xenografted in ip dosed ICR mouse assessed as decrease in tumor weight administered 24 hrs after tumor implantation daily for 7 consecutive days measured after 24 hrs of last dose. It counts as functional, organism-based.
Series [14] relates to Mus musculus. The series can be described thus: Toxicity in ICR mouse xenografted with mouse S180 cells assessed as body weight at 1 mg/kg, ip administered 24 hrs after tumor implantation daily for 7 consecutive days measured after 24 hrs of last dose (Rvb=33.3 +/- 2.32 g). The following applies: in vivo. It counts as organism-based, CCRF S-180. Set-up: dose 1 mg/kg, route intraperitoneal.

In series [15] the test system is Mus musculus. The series can be described thus: Toxicity in ICR mouse xenografted with mouse S180 cells assessed as heart weight at 1 mg/kg, ip administered 24 hrs after tumor implantation daily for 7 consecutive days measured after 24 hrs of last dose (Rvb=0.17 +/- 0.01 g). It counts as organism-based, CCRF S-180. Details: dose 1 mg/kg, route intraperitoneal. The following applies: in vivo.

The subject of series [16] is Mus musculus. The series can be described thus: Toxicity in ICR mouse xenografted with mouse S180 cells assessed as brain weight at 1 mg/kg, ip administered 24 hrs after tumor implantation daily for 7 consecutive days measured after 24 hrs of last dose (Rvb=0.31 +/- 0.01 g). It counts as organism-based, CCRF S-180. Set-up: dose 1 mg/kg, route intraperitoneal. The following applies: in vivo.

The subject of series [17] is Mus musculus. The experiment in a line: Toxicity in ICR mouse xenografted with mouse S180 cells assessed as liver weight at 1 mg/kg, ip administered 24 hrs after tumor implantation daily for 7 consecutive days measured after 24 hrs of last dose (Rvb=2.36 +/- 0.20 g). The series is classed as organism-based, CCRF S-180. Details: dose 1 mg/kg, route intraperitoneal. The following applies: in vivo.

Series [18] has as its system Mus musculus. The series can be described thus: Toxicity in ICR mouse xenografted with mouse S180 cells assessed as spleen weight at 1 mg/kg, ip administered 24 hrs after tumor implantation daily for 7 consecutive days measured after 24 hrs of last dose (Rvb=0.22 +/- 0.04 g). The series is classed as organism-based, CCRF S-180. Set-up: dose 1 mg/kg, route intraperitoneal. The following applies: in vivo.

In series [19] the test system is Mus musculus. The series can be described thus: Toxicity in ICR mouse xenografted with mouse S180 cells assessed as kidney weight at 1 mg/kg, ip administered 24 hrs after tumor implantation daily for 7 consecutive days measured after 24 hrs of last dose (Rvb=0.23 +/- 0.02 g). The series is classed as organism-based, CCRF S-180. Set-up: dose 1 mg/kg, route intraperitoneal. The following applies: in vivo.

Structures are written as SMILES.

The LD50 is the dose at which mortality reaches 50%. Usually IC50 stands for the concentration needed to halve the response being measured. Read a high IC50 as weaker potency in that assay. `CC1(C)N2Cc3[nH]c4ccccc4c3C[C@H]2C(=O)N1[C@@H](CC(=O)OCc1ccccc1)C(=O)OCc1ccccc1`: the Activity is given as 0.057 g in the series with Mus musculus [1]; “Non-toxic” in the series with Mus musculus [2]; “Non-toxic” with Mus musculus [3]; “Non-toxic” with Mus musculus [4]; “Non-toxic” in the series with Mus musculus [5]; “Non-toxic” in the series with Mus musculus [6]. Also, the Activity was 0.746 g in the series with CCRF S-180 [10]; 1.013 g with CCRF S-180 [11]; 1.305 g in the series with CCRF S-180 [12]; “Dose-dependent effect” in the series with CCRF S-180 [13]; 33.37 g with Mus musculus [14]; 0.17 g in the series with Mus musculus [15]. Moreover, the Activity is given as 0.31 g in the series on Mus musculus [16], 2.26 g in the series with Mus musculus [17], 0.24 g with Mus musculus [18] and 0.23 g in the series on Mus musculus [19]. In addition, the LD50 at 168 h in series [7] is over 500 mg/kg. Moreover, the “log K” value in [8] was determined as 0.96. Besides, the IC50 in the series on A549 was determined as 0.15 µM; in the series with PC-3, 0.04 µM; with MCF7, 7.01 µM; in the series with KB it was 36.3 µM; in series [9], 38.6 µM.

For the origin of these results see ChEMBL document CHEMBL1157623, “Benzyl 1,2,3,5,11,11a-hexahydro-3,3-dimethyl-1-oxo-6H-imidazo[3',4':1,2]pyridin[3,4-b]indole-2-substituted acetates: One-pot-preparation, anti-tumor activity, docking toward DNA and 3D QSAR analysis” (Bioorg Med Chem, 2010).
